Laboratory results as given in publication PMC4530630 (Molecular cell, 2015).

Legend:
[1] = system: A549 cells; assay: Cyto-ID autophagy dye imaging in A549 cells; type: cell-based, human; details: 5 μM 6965 for 2 hours, then 4 μM AZD8055 for 24 hours
Method in brief: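 A549 cells were pretreated with or without test compound (5 μM) for 2 hours, then exposed to the catalytic mTOR inhibitor AZD8055 (4 μM) for 24 hours. Autophagic vacuoles were stained with the Cyto-ID autophagy detection kit and nuclei with DAPI. Read-out was immunofluorescence imaging.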

[2] = system: panel of 456 purified human kinases; assay: DiscoveRx KINOMEscan competition-binding assay; details: tested at 10 μM
[3] = system: endogenous FAK, AMPK, mTOR, Akt, or Erk signaling; assay: immunoblot of endogenous growth pathway signaling in wild-type MEFs; type: cell-based, mouse; details: 10 μM
Method in brief: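 Wild-type and Ulk1/Ulk2 double-knockout MEFs were given fresh DMEM with 10% FBS containing 1 μM INK128, 1 μM AZD8055 or DMSO, or EBSS starvation medium, with or without 10 μM test compound. Endogenous signaling was assessed by immunoblotting. Endogenous ULK1 activity was monitored with a phospho-specific antibody to Atg13 Ser318.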

[4] = system: A549 human lung cancer cells; assay: PE-AnnexinV FACS apoptosis in A549 cells; type: cell-based
Method in brief: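 A549 human lung cancer cells received AZD8055 (1 μM) or DMSO together with increasing doses of test compound for 72 hours. Cells were then collected, stained with PE-AnnexinV and quantified by FACS. Read-out was the percentage of AnnexinV-positive cells, taken as cells actively undergoing apoptosis.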

[5] = system: PC3 human prostate cells stably expressing GFP-LC3; assay: GFP-LC3 puncta high-throughput microscopy in PC3 cells; type: cell-based; details: 1 μM for 4 hours, control siRNA cells
Method in brief: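 GFP-LC3 PC3 cells were used for a focused RNAi screen of kinases. 48 hours after siRNA transfection, cells received 1 μM of the catalytic mTOR inhibitors AZD8055 or INK128 for 4 hours. GFP-LC3 puncta were then imaged, with nuclei counterstained by DAPI. Results were reported as mean puncta number with standard deviation for each siRNA and drug treatment.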

SMILES | effect on AZD8055-induced autophagy (Cyto-ID dye accumulation) [1] | number of kinases inhibited >95% [2] | effect on endogenous FAK, AMPK, mTOR, Akt, or Erk signaling [3] | apoptotic (AnnexinV-positive) cells ([4]; 5 μM 6965 in the absence of AZD8055, 72 hours) [%] | induction in GFP-LC3 puncta formation [5] [fold] | apoptotic (AnnexinV-positive) cells ([4]; AZD8055 (1 μM) alone, 72 hours) [%]
CNC(=O)c1ccccc1Oc1nc(Nc2cc(OC)c(OC)c(OC)c2)ncc1Br [SBI-0206965] | strongly suppressed | 10 out of 456 | did not impair | 10 | – | –
CC(C)n1nc(-c2ccc3oc(N)nc3c2)c2c(N)ncnc21 [INK128] | – | – | – | – | 2 | –
COc1ccc(-c2ccc3c(N4CCOC[C@@H]4C)nc(N4CCOC[C@@H]4C)nc3n2)cc1CO [AZD8055, reference compound] | – | – | – | – | 2 | 7
